Here are results for 15 compounds from ChEMBL document CHEMBL4138109, “Synthesis and structure-activity relationships of novel fused ring analogues of Q203 as antitubercular agents” (Eur J Med Chem, 2017).

The structures appear in SMILES notation. In brackets after ≈: the same amount, converted by molar mass.

A short description of data set [1]: Half life in human liver microsomes. It is filed as ADME, microsome. On the technique in general: Liver microsomes are vesicles of endoplasmic reticulum, rich in cytochrome P450 enzymes.
The nature of data set [2]: Half life in rat liver microsomes. It is filed as ADME, microsome.
Data set [3] deals with Mycobacterium tuberculosis. In words: Antimycobacterial activity against GFP expressing Mycobacterium tuberculosis H37Rv infected in mouse RAW264.7 cells assessed as reduction in bacterial replication after 5 days by confocal microscopic method. The note with it: 120 h. It is filed as functional. The method in brief: (§1)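 H37Rv expressing GFP, grown either in liquid broth (extracellular) or inside macrophages (intracellular). The value is MIC80, the lowest concentration that inhibits growth by 80%, averaged from two independent measurements.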

The test system of data set [4] is Mycobacterium tuberculosis. Briefly: Antimycobacterial activity against GFP expressing Mycobacterium tuberculosis H37Rv assessed as reduction in bacterial replication in culture broth medium. The format is functional. Summed up:
as §1

Data set [5] can be described thus: Cmax in mouse at 10 mg/kg, po. The format is ADME, organism-based. On the set-up: dose 10 mg/kg, route oral. The note with it: in vivo. The method in brief: (§2)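 Mice received a single intravenous dose of 2 mg/kg or an oral dose of 10 mg/kg. Drug concentrations were measured in plasma, with sampling that extended to 24 h, and the pharmacokinetic parameters were derived from the plasma concentration–time profiles.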

Data set [6] is described as follows: Clearance in mouse at 2 mg/kg, iv. The format is ADME, organism-based. Conditions: in vivo. The method in brief:
as §2

Data set [7] can be described thus: Volume of distribution at steady state in mouse at 2 mg/kg, iv. The format is ADME, organism-based. The note with it: in vivo, read-out: Vdss. The method in brief: as §2
The nature of data set [8]: Half life in mouse at 10 mg/kg, po. The note with it: in vivo. The format is ADME, organism-based. The method in brief:
as §2

A short description of data set [9]: Oral bioavailability in mouse at 10 mg/kg. The format is ADME, organism-based. The note with it: in vivo. The method in brief:
as §2

Data set [10] is described as follows: AUC (0 to infinity) in mouse at 10 mg/kg, po. The note with it: in vivo. Further details: dose 10 mg/kg, route oral, time infinity. The format is ADME, organism-based. The method in brief:
as §2

Data set [11] in a line: Tmax in mouse at 10 mg/kg, po. It is filed as ADME, organism-based. The note with it: in vivo. The method in brief: as §2
A short description of data set [12]: Half life in mouse at 2 mg/kg, iv. It is filed as ADME, organism-based. Conditions: in vivo. Summed up:
as §2

The half-life is how long it takes for the measured level to halve. A lower half-life goes with fast loss. In general, MIC80 refers to the lowest concentration that inhibits either 80% of growth or 80% of the strains tested, depending on the study. Take `CCc1nc2cc(Cl)ccn2c1C(=O)NCc1ccc2oc(C)nc2c1`: the half-life in data set [1] was greater than 120 min; in [2], 10.3 min. The results for the MIC80 in data set [3] and in data set [4] were 0.74 µM (≈ 0.273 µg/mL) and 1.53 µM (≈ 0.564 µg/mL), respectively.
The corresponding values for `CCc1nc2ccc(Cl)cn2c1C(=O)NCc1ccc2oc(CN3CCOCC3)nc2c1` are 17 min, 14.1 min, 2.22 µM (≈ 1.01 µg/mL) and 2.67 µM (≈ 1.21 µg/mL).
Turning to `CCc1nc2ccc(Cl)cn2c1C(=O)NCc1ccc2ccccc2c1`, the results for the half-life in data set [1] and in [2] were 6.9 min and 3.1 min, respectively. Further, the results for the MIC80 in [3] and in data set [4] were 0.062 µM (≈ 0.0226 µg/mL) and 0.031 µM (≈ 0.0113 µg/mL), respectively.
For `CCc1nc2ccc(Cl)cn2c1C(=O)NCc1ccc2oc(C3CCCCC3)nc2c1`, in that order: 17 min, 5.2 min, 0.082 µM (≈ 0.0358 µg/mL) and 0.082 µM (≈ 0.0358 µg/mL).
For `CCc1nc2cc(Cl)ccn2c1C(=O)NCc1ccc2oc(-c3ccc(F)cc3)nc2c1`, in that order: 103 min, greater than 120 min, 0.74 µM (≈ 0.332 µg/mL) and 0.082 µM (≈ 0.0368 µg/mL).
For `CCc1nc2cc(Cl)ccn2c1C(=O)NCc1ccc2ccccc2c1`, in that order: 23.7 min, 6.3 min, 1 µM (≈ 0.364 µg/mL) and 0.12 µM (≈ 0.0437 µg/mL).
On to `NNC(=O)c1ccncc1` [ISONIAZID], for which the MIC80 stood at 0.2 µM (≈ 0.0274 µg/mL) in [3] and 0.49 µM (≈ 0.0672 µg/mL) in [4].
Turning to `CCc1nc2ccc(Cl)cn2c1C(=O)NCc1ccc2oc(-c3ccc(OC(F)(F)F)cc3)nc2c1`, the half-life in data set [1] and in [2] was greater than 120 min throughout. Moreover, the MIC80 in [3] was found to be 0.009 µM (≈ 0.00463 µg/mL); in data set [4] it was 0.027 µM (≈ 0.0139 µg/mL).
One may read the Cmax as the maximum level reached in the sampled fluid or tissue. A word on the clearance: it is the rate of elimination divided by the concentration. Read a high clearance as efficient removal. Usually bioavailability stands for the share of a dose that reaches the circulation, judged against a reference dose that is usually intravenous. High values mean much systemic uptake, low ones little systemic uptake. What is called AUC(0-inf) is the area under the concentration-time curve extrapolated to infinity. Higher therefore signals more exposure. In general, Tmax refers to the time at which the peak concentration occurs. For the compound `CCc1nc2cc(Cl)ccn2c1C(=O)NCc1ccc2oc(-c3ccc(OC(F)(F)F)cc3)nc2c1`, the Cmax in data set [5] was 5560 ng/mL. Further, in data set [6], the clearance stood at 0.6 mL/min/kg. In [7], the Vd was 1.2 L/kg. Besides, the half-life in [8] was 36.3 h; in data set [1] it was greater than 120 min; in [12], 1080 min; in [2], greater than 120 min. The bioavailability in [9] came out at 40.1%. The AUC(0-inf) in [10] was 116 µg·h/mL. In addition, the Tmax in data set [11] was 60 min. Also, the MIC80 was less than 0.001 µM in data set [3] and 0.009 µM (≈ 0.00463 µg/mL) in data set [4].
For the compound `CCc1nc2ccc(Cl)cn2c1C(=O)NCc1ccc2oc(C)nc2c1`, the half-life in data set [1] turned out to be 32.2 min; in data set [2] it was 5.8 min. Further, the MIC80 in data set [3] stood at 0.082 µM (≈ 0.0302 µg/mL); in data set [4], 0.2 µM (≈ 0.0738 µg/mL).
The corresponding values for `CCc1nc2ccc(Cl)cn2c1C(=O)NCc1ccc2c(c1)OCO2` are 7.4 min, 2.1 min, 0.009 µM (≈ 0.00322 µg/mL) and 0.082 µM (≈ 0.0293 µg/mL).
For `CCc1nc2cc(Cl)ccn2c1C(=O)NCc1ccc2oc(CN3CCOCC3)nc2c1`, the half-life in data set [1] came out at 23.2 min; in [2] it was 18.9 min. The MIC80 was found to be 6.67 µM (≈ 3.03 µg/mL) in data set [3] and 13.7 µM (≈ 6.22 µg/mL) in data set [4].
Consider `CCc1nc2ccc(Cl)cn2c1C(=O)NCc1ccc2oc(-c3ccc(F)cc3)nc2c1`, for which the half-life in data set [1] amounted to 25.6 min; in data set [2], 54.3 min. The MIC80 in [3] turned out to be 0.003 µM (≈ 0.00135 µg/mL); in data set [4], 0.009 µM (≈ 0.00404 µg/mL).
Regarding `CCc1nc2ccc(Cl)cn2c1C(=O)NCc1ccc(N2CCC(c3ccc(OC(F)(F)F)cc3)CC2)cc1` [TELACEBEC], the MIC80 came out at 0.001 µM (≈ 0.000557 µg/mL) in data set [3] and 0.004 µM (≈ 0.00223 µg/mL) in data set [4].
Take `CCc1nc2cc(Cl)ccn2c1C(=O)NCc1ccc2oc(C3CCCCC3)nc2c1`: the values for the half-life in data set [1] and in data set [2] were 10.2 min and 9.5 min, respectively. The MIC80 in data set [3] and in data set [4] was 0.082 µM (≈ 0.0358 µg/mL) each time.
